Experimental data as given in ChEMBL document CHEMBL4689842, “EUbOPEN Chemogenomics Library wave 1” (2021).

System: Fibroblast
Experiment: Multiplex assay against human fibroblast
Type: toxicity, cell-based
How it was run: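 Hoechst33342, BioTracker Green Microtubule Cytoskeleton Dye, MitoTracker Red and Annexin V Alexa Fluor 680 were added to live cells at seeding, and imaging on a CQ1 microscope at 37°C and 5% CO2 followed compound addition. Gating by CellPathfinder machine learning separated cells into Hoechst high-intensity objects or normal cells, then normal cells into healthy, pyknosed or fragmented nuclei, then pyknosed cells into mitotic or apoptotic. Per cents of healthy-nucleus cells are reported for the tubulin, mitochondrial-mass and membrane-permeability phenotypes.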

[1] = 12 h, 1 µM, compound concentration 1 uM, replicate 1
[2] = 12 h, 1 µM, compound concentration 1 uM, replicate 2
[3] = 12 h, 10 µM, compound concentration 10 uM, replicate 1
[4] = 12 h, 10 µM, compound concentration 10 uM, replicate 2
[5] = 24 h, 1 µM, compound concentration 1 uM, replicate 1
[6] = 24 h, 1 µM, compound concentration 1 uM, replicate 2
[7] = 24 h, 10 µM, compound concentration 10 uM, replicate 1
[8] = 24 h, 10 µM, compound concentration 10 uM, replicate 2
[9] = 48 h, 1 µM, compound concentration 1 uM, replicate 1
[10] = 48 h, 1 µM, compound concentration 1 uM, replicate 2
[11] = 48 h, 10 µM, compound concentration 10 uM, replicate 1
[12] = 48 h, 10 µM, compound concentration 10 uM, replicate 2

For `Oc1cccc(-c2nc(N3CCOCC3)c3oc4ncccc4c3n2)c1` [PI-103], the “Population Apoptotic (%)” value [1] was 64%, the “Population Fragmented Nuclei (%)” value [1] was 32% and the “Population Healthy Nuclei (%)” value [1] was 39%. The “Population Hoechst High Intensity Objects (%)” value [1] was 12%, the “Population Membrane Permeable-Phenotype (%)” value [1] was 14% and the “Population Mitochondria Different-Phenotype (%)” value [1] was 1%. The “Population Mitotic Cells (%)” value [1] was 36%, the “Population Normal (%)” value [1] was 87% and the “Population Pyknosed Nuclei (%)” value [1] was 28%. The “Population Tubulin-Different-Phenotype (%)” value [1] was 17%, the “Total Cell Count” value [1] was 199 and the “Population Apoptotic (%)” value [2] was 47%. The “Population Fragmented Nuclei (%)” value [2] was 10%, the “Population Healthy Nuclei (%)” value [2] was 63% and the “Population Hoechst High Intensity Objects (%)” value [2] was 5%. The “Population Membrane Permeable-Phenotype (%)” value [2] was 2%, the “Population Mitochondria Different-Phenotype (%)” value [2] was 7% and the “Population Mitotic Cells (%)” value [2] was 52%. For the same compound, the “Population Normal (%)” value [2] was 94%, the “Population Pyknosed Nuclei (%)” value [2] was 26% and the “Population Tubulin-Different-Phenotype (%)” value [2] was 0%. For the same compound, the “Total Cell Count” value [2] was 73, the “Population Apoptotic (%)” value [3] was 70% and the “Population Fragmented Nuclei (%)” value [3] was 34%. For the same compound, the “Population Healthy Nuclei (%)” value [3] was 34%, the “Population Hoechst High Intensity Objects (%)” value [3] was 23% and the “Population Membrane Permeable-Phenotype (%)” value [3] was 33%. For the same compound, the “Population Mitochondria Different-Phenotype (%)” value [3] was 16%, the “Population Mitotic Cells (%)” value [3] was 29% and the “Population Normal (%)” value [3] was 76%. The “Population Pyknosed Nuclei (%)” value [3] was 30%, the “Population Tubulin-Different-Phenotype (%)” value [3] was 77% and the “Total Cell Count” value [3] was 135. For the same compound, the “Population Apoptotic (%)” value [4] was 36%, the “Population Fragmented Nuclei (%)” value [4] was 18% and the “Population Healthy Nuclei (%)” value [4] was 39%. For the same compound, the “Population Hoechst High Intensity Objects (%)” value [4] was 5%, the “Population Mitochondria Different-Phenotype (%)” value [4] was 59% and the “Population Mitotic Cells (%)” value [4] was 63%. For the same compound, the “Population Normal (%)” value [4] was 94%, the “Population Pyknosed Nuclei (%)” value [4] was 41% and the “Population Tubulin-Different-Phenotype (%)” value [4] was 83%. For the same compound, the “Total Cell Count” value [4] was 69, the “Population Apoptotic (%)” value [5] was 64% and the “Population Fragmented Nuclei (%)” value [5] was 30%. For the same compound, the “Population Healthy Nuclei (%)” value [5] was 46%, the “Population Hoechst High Intensity Objects (%)” value [5] was 14% and the “Population Membrane Permeable-Phenotype (%)” value [5] was 18%. The “Population Mitochondria Different-Phenotype (%)” value [5] was 5%, the “Population Mitotic Cells (%)” value [5] was 35% and the “Population Normal (%)” value [5] was 85%. For the same compound, the “Population Pyknosed Nuclei (%)” value [5] was 22%, the “Population Tubulin-Different-Phenotype (%)” value [5] was 30% and the “Total Cell Count” value [5] was 189. For the same compound, the “Population Apoptotic (%)” value [6] was 75%, the “Population Fragmented Nuclei (%)” value [6] was 14% and the “Population Healthy Nuclei (%)” value [6] was 69%. The “Population Hoechst High Intensity Objects (%)” value [6] was 6%, the “Population Membrane Permeable-Phenotype (%)” value [6] was 3% and the “Population Mitochondria Different-Phenotype (%)” value [6] was 3%. For the same compound, the “Population Mitotic Cells (%)” value [6] was 25%, the “Population Normal (%)” value [6] was 93% and the “Population Pyknosed Nuclei (%)” value [6] was 16%. The “Population Tubulin-Different-Phenotype (%)” value [6] was 1%, the “Total Cell Count” value [6] was 73 and the “Population Apoptotic (%)” value [7] was 66%. For the same compound, the “Population Fragmented Nuclei (%)” value [7] was 32%, the “Population Healthy Nuclei (%)” value [7] was 32% and the “Population Hoechst High Intensity Objects (%)” value [7] was 32%. The “Population Membrane Permeable-Phenotype (%)” value [7] was 37%, the “Population Mitochondria Different-Phenotype (%)” value [7] was 12% and the “Population Mitotic Cells (%)” value [7] was 33%. The “Population Normal (%)” value [7] was 67%, the “Population Pyknosed Nuclei (%)” value [7] was 36% and the “Population Tubulin-Different-Phenotype (%)” value [7] was 70%. The “Total Cell Count” value [7] was 111, the “Population Apoptotic (%)” value [8] was 50% and the “Population Fragmented Nuclei (%)” value [8] was 28%. The “Population Healthy Nuclei (%)” value [8] was 24%, the “Population Hoechst High Intensity Objects (%)” value [8] was 4% and the “Population Membrane Permeable-Phenotype (%)” value [8] was 44%. The “Population Mitochondria Different-Phenotype (%)” value [8] was 75%, the “Population Mitotic Cells (%)” value [8] was 49% and the “Population Normal (%)” value [8] was 95%. The “Population Pyknosed Nuclei (%)” value [8] was 47%, the “Population Tubulin-Different-Phenotype (%)” value [8] was 89% and the “Total Cell Count” value [8] was 80. For the same compound, the “Population Apoptotic (%)” value [9] was 33%, the “Population Fragmented Nuclei (%)” value [9] was 33% and the “Population Healthy Nuclei (%)” value [9] was 53%. For the same compound, the “Population Membrane Permeable-Phenotype (%)” value [9] was 20%, the “Population Mitochondria Different-Phenotype (%)” value [9] was 5% and the “Population Mitotic Cells (%)” value [9] was 66%. The “Population Pyknosed Nuclei (%)” value [9] was 12%, the “Population Tubulin-Different-Phenotype (%)” value [9] was 22% and the “Total Cell Count” value [9] was 163. The “Population Apoptotic (%)” value [10] was 60%, the “Population Fragmented Nuclei (%)” value [10] was 32% and the “Population Healthy Nuclei (%)” value [10] was 62%. The “Population Hoechst High Intensity Objects (%)” value [10] was 14%, the “Population Membrane Permeable-Phenotype (%)” value [10] was 34% and the “Population Mitochondria Different-Phenotype (%)” value [10] was 8%. The “Population Mitotic Cells (%)” value [10] was 40%, the “Population Normal (%)” value [10] was 85% and the “Population Pyknosed Nuclei (%)” value [10] was 4%. For the same compound, the “Population Tubulin-Different-Phenotype (%)” value [10] was 47%, the “Total Cell Count” value [10] was 129 and the “Population Apoptotic (%)” value [11] was 46%. For the same compound, the “Population Fragmented Nuclei (%)” value [11] was 35%, the “Population Healthy Nuclei (%)” value [11] was 43% and the “Population Hoechst High Intensity Objects (%)” value [11] was 33%. For the same compound, the “Population Membrane Permeable-Phenotype (%)” value [11] was 34%, the “Population Mitochondria Different-Phenotype (%)” value [11] was 12% and the “Population Mitotic Cells (%)” value [11] was 53%. The “Population Normal (%)” value [11] was 66%, the “Population Pyknosed Nuclei (%)” value [11] was 20% and the “Population Tubulin-Different-Phenotype (%)” value [11] was 68%. The “Total Cell Count” value [11] was 110, the “Population Apoptotic (%)” value [12] was 78% and the “Population Fragmented Nuclei (%)” value [12] was 36%. The “Population Healthy Nuclei (%)” value [12] was 42%, the “Population Hoechst High Intensity Objects (%)” value [12] was 40% and the “Population Membrane Permeable-Phenotype (%)” value [12] was 20%. The “Population Mitochondria Different-Phenotype (%)” value [12] was 24%, the “Population Mitotic Cells (%)” value [12] was 21% and the “Population Normal (%)” value [12] was 59%. The “Population Tubulin-Different-Phenotype (%)” value [12] was 58% and the “Total Cell Count” value [12] was 114.
